Source: PubChem BioAssay (several laboratories)
Rows were chosen to be rich in hits. Some 4.6% of all compounds tested hit in one or more screens of this group.
APP 5'UTR act: activates APP 5'UTR luciferase reporter. SH-SY5Y APP 5'UTR luciferase reporter, luminescence; zero percent = DMSO vehicle wells. 190,000 compounds, 1% hits. activation, % at 2 µM;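 active = activation above a set limit, based on mean plus 3 SD of controls, cut at about 140% in these data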
STAT1 act: STAT1 signaling activation. AID 932. 200,000 compounds, 2.6% hits. activation (% of control), % at 5.5 µM. NIH 3T3 STAT1-luciferase reporter, IFN-gamma, luminescence; 100% = IFN-gamma alone, no compound;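 active = activation above the screen-wide mean activation plus 3 SD, cut at about 130% in these data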;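 also: raw ratio to IFN-gamma control signal so 100% means no change and 0% no light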
MDM2 E3 inh: Mdm2 E3 ligase (human) inhibition | Q00987 | cell-based MDM2 ubiquitination luciferase reporter, 2 h; 0 = plate control, 100 = twice control, blank-subtracted | signal enhancement, % at 5 µM | 210,000 compounds, 0.11% hits | AID 1230;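 active = signal enhancement of 30% or more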;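 also: luminescence tracks abundance of the self-degrading MDM2-luciferase fusion protein; higher signal means inhibition of MDM2 E3 ligase activity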
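Test system: stable mammalian line carrying autodegrading MDM2–luciferase fusion reporter; quantity: 2000 cells in each well; times: 4 h cell settling then 2 h compound exposure, 37 °C; detection: luminescence with SteadyLite reagent, 15 min at room temperature; evaluation: percent signal gain over controls, blank-subtracted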
NF-kB neuron act: raises NF-kB expression in human neuronal cells | 190,000 compounds, 1.6% hits | fold change at 12.5 µM | NF-kB reporter expression; stronger effect = higher value; in the data active = fold change above about 3.3
p97 inhibitor: inhibitors of human p97 ATPase | 220,000 compounds, 0.42% hits | AID 1481 | recombinant p97 ATPase, Kinase-Glo ATP luminescence, 3 h | inhibition, % at 8 µM | P55072; in the data active = inhibition above about 15%;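 also: 0% = DMSO vehicle and 100% = wells lacking enzyme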
Target sequence (P55072 whole entry, looked up): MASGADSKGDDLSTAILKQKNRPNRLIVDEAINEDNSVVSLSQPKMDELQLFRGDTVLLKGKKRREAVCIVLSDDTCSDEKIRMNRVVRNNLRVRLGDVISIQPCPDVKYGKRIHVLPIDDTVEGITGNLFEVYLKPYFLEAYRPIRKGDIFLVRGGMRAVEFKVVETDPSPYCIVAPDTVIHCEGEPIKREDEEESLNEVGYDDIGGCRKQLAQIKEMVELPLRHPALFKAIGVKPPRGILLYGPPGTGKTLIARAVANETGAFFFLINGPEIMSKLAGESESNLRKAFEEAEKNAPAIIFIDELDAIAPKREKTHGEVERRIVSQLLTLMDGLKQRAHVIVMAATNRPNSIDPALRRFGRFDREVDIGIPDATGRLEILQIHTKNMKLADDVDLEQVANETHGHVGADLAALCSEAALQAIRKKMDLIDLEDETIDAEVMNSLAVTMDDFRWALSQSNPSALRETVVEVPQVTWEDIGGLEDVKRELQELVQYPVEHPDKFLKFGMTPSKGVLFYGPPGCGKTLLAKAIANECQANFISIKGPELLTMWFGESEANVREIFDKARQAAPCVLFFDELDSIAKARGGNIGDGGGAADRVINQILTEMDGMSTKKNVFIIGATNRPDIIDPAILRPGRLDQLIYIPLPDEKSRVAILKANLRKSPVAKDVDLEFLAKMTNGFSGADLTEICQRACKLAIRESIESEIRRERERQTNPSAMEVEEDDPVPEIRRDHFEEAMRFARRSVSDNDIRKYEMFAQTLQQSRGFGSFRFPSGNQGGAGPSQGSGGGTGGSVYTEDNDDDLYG
Wee1 degr inh: inhibitors of human Wee1 degradation; P30291; HeLa Luc-Wee1K328M stability, luciferase luminescence; 100% = proteasome inhibitor MG132 effect; reporter increase, % at 5 µM; 220,000 compounds, 1.2% hits;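 active = activation above the mean of all tested compounds plus 3 SD, set per screening run, cut at about 8.8% in these data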;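 also: cells exposed to compound for 20 h before luminescence read; 0% = DMSO alone and 100% = MG132 at 30 µM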
* marks the source's active call; other numbers are inactive results; / = not tested or not shown.

SMILES | APP 5'UTR act | STAT1 act | MDM2 E3 inh | NF-kB neuron act | p97 inhibitor | Wee1 degr inh
O=C(/C=C/c1ccc(Cl)cc1)Nc1ccc(N2CCCCC2)cc1 | 2 | 95 | 18 | 1.2 | 3 | -1
CC(/C=N\NC(=O)c1cccnc1)c1ccccc1 (stereo not drawn) | 6 | 96 | / | / | -3 | 0
Cn1c(N)c(C(=O)COC(=O)c2ccc(Cl)c(S(=O)(=O)N3CCCC3)c2)c(=O)n(C)c1=O | / | / | / | / | -3 | -2
CCOC(=O)c1c(C)oc2c1c(CN1CCN(C(=O)OCC)CC1)c(O)c1ccccc12 | 157* | 100 | 0 | 4.3* | -2 | 0
Cc1c(C(=O)O)cccc1-c1ccc(/C=C2/NC(=O)N(c3ccccc3)C2=O)o1 | 42 | 131* | -10 | 1.6 | 5 | 1
O=C(CCSc1ccccc1)Nc1nnc(-c2cccs2)o1 | 6 | 109 | -2 | 1.2 | 2 | 9.5*
CCCN1CN(CCc2ccccc2)CNC1=S | -2 | 102 | -9 | 0.95 | 0 | -3
COc1cc(CNCCN(C)C)c(Br)cc1OC1CCCC1 | -14 | 97 | -19 | 1 | -2 | -4
O=C1C2C3C=CC(C2C(=O)N1c1ccccc1O)C1C2C(=O)N(c4ccccc4O)C(=O)C2C31 (stereo not drawn) | -2 | 101 | 0 | 1.5 | 2 | 8.8*
COc1cccc(CNC(=O)C2CCN(Cc3cnn(-c4ccccc4)c3-n3cccc3)CC2)c1 | 7 | 94 | -26 | 0.77 | -7 | 8.9*
CCCCNC(=O)c1cc(-c2ccc(OC)c(OC)c2)on1 | -6 | 103 | -10 | 1.4 | -4 | -2
CCOC(=O)c1c(C)[nH]c(N=Nc2ccccc2Cl)c1C | / | / | / | / | -1 | 4
COc1ccc([N+](=O)[O-])cc1NC(=O)c1ccc(-n2nc(C)cc2C)cc1 | 18 | 100 | -1 | 1.2 | 5 | -3
Cc1nn(-c2nc3ccccc3s2)c(N)c1Sc1ccc(F)cc1 | 32 | 138* | 13 | 1.2 | 0 | 1
CCOCC(=O)Nc1nc2ccccc2s1 | 24 | 128 | -8 | 1.9 | 10 | 1
O=C(NCCCN1CCOCC1)c1cc(-c2ccc(Br)cc2)on1 | -16 | 93 | -10 | 0.55 | 0 | -1
Cc1nn(-c2ccccn2)c2c1-c1nc(N)ncc1CC2 | 45 | 134* | -21 | 1.7 | 9 | 0
O=C(NC(=S)Nc1ccccc1)c1ccc(Br)o1 | 72 | 138* | 9 | 1.9 | 2 | -1
COC(=O)NCN1C(=O)C2C3C=CC(C3)C2C1=O (stereo not drawn) | 7 | 98 | -9 | 0.97 | -4 | -4
COc1ccc(C2CC(c3ccccc3)=NN2c2ccc(N)cc2)cc1 (stereo not drawn) | 7 | 141* | -4 | 1.4 | -4 | 1
O=C(NNC(=S)Nc1ccccc1)c1cccs1 | 66 | 130* | 6 | 2.5 | 6 | 3
CN=c1scc(-c2cccs2)n1/N=C/c1ccc(O)c(O)c1O | -21 | 58 | -40 | 5* | 2 | -2
CCOC(=O)CN(C(=O)COc1nc(-c2ccccc2)cc(C)c1C#N)c1ccccc1C | / | / | -21 | / | 2 | 1
Cc1ccnc2nc(C(=O)Nc3ccc4c(c3)OCO4)nn12 | 40 | 107 | -21 | 4* | -12 | 2
COc1ccc(NC(=O)CS(=O)CC(=O)NC2CCCc3ccccc32)cc1 (stereo not drawn) | 0 | 99 | -5 | 1 | 4 | 1
SMILES | APP 5'UTR act | STAT1 act | MDM2 E3 inh | NF-kB neuron act | p97 inhibitor | Wee1 degr inh
COc1ccc(C(=O)c2c[nH]c3ccccc23)cc1 | 96 | 134* | -7 | 3.5* | 1 | 5
COc1ccc(NC(=O)c2ccccc2)c([N+](=O)[O-])c1 | 49 | 132* | 0 | 1.2 | -1 | 0
O=C(Nc1ccc2c(c1)OCO2)c1cc(C2CC2)on1 | 61 | 146* | -17 | 3.9* | 8 | 2
O=C(Nc1ccc2c(c1)OCO2)c1cnccn1 | 39 | 130* | -16 | 2.2 | 0 | 1
NS(=O)(=O)c1ccc(NC(=O)COC(=O)c2ccc([N+](=O)[O-])s2)cc1 | / | / | -6 | / | 7 | -1
CCc1ccc(NC(=S)N(Cc2cccc(Br)c2)CC2CCC(C(=O)O)CC2)cc1 (stereo not drawn) | 17 | 86 | -13 | 1.2 | -11 | 5
Cc1ccc(S(=O)(=O)N2CCN(C(=O)CC(C)C)CC2)cc1 | 3 | 107 | 32* | 1.1 | -4 | 1
O=C(NC(=S)Nc1ccc2c(c1)OCO2)c1ccc(Cl)cc1 | 165* | 130* | -13 | 2.5 | 1 | 0
CC(C)(C)NC(=O)/C(=C\c1ccccc1F)NC(=O)c1ccc([N+](=O)[O-])cc1 | -5 | 102 | -7 | 1 | -1 | 1
O=C(c1ccc(CSc2nc3ccncc3[nH]2)cc1)N1CCCCCC1 | / | / | -53 | / | -1 | -3
Oc1c(C(Nc2ccccn2)c2ccccn2)ccc2cccnc12 (stereo not drawn) | -26 | 94 | -4 | 7* | 3 | -1
COc1ccc(-c2nnc(NC(=O)C3CCCO3)s2)cc1 (stereo not drawn) | 55 | 142* | -29 | 1.9 | -1 | 2
CC(C)(C)C1CCC(=NNc2nc3ccccc3[nH]2)CC1 (stereo not drawn) | 23 | 106 | -16 | 1.2 | -1 | 0
CC(=O)C1C(=O)c2c(cccc2[N+](=O)[O-])C1=Nc1ccc(S(N)(=O)=O)cc1 (stereo not drawn) | 30 | 93 | -6 | 0.98 | 7 | 0
O=C(Nc1ccc(N2CCOCC2)cc1)c1cc2ccccc2o1 | 91 | 171* | -5 | 2.5 | -6 | 0
c1ccc(NCC2OCc3ccccc3CO2)cc1 | 58 | 136* | -24 | 2.3 | -2 | -1
O=C(Nc1nc2ccc(Cl)cc2s1)[C@@H]1CCCN1C(=O)c1cccs1 | 9 | 104 | 0 | 0.81 | 4 | -1
COc1ccc2c(c1)CCc1c(C(=O)N3CCCCCC3)noc1-2 | 130 | 136* | -6 | 3.4* | -1 | 3
COc1ccc(C(=O)Nc2cc(OC)nc(OC)n2)cc1 | 140* | 138* | -28 | 7.2* | -11 | 3
COc1ccc(C(=O)NCCn2ccc3ccccc32)cc1 | 91 | 116 | -16 | 4* | -4 | 2
Cc1nc2ccccn2c1C(=O)NNS(=O)(=O)c1ccc(C(C)(C)C)cc1 | 2 | 87 | 1 | 0.77 | 3 | -1
C=CCc1cccc(/C=N/NC(=O)c2ccccc2Br)c1O | -16 | 100 | -10 | 1.2 | 7 | 1
COc1ccc(/C=C\c2nc(=O)c3ccccc3o2)cc1 | 127 | 100 | -13 | 7.3* | 1 | 1
Cc1ccc(-n2nnnc2SCC(=O)c2cc(C)n(CC3CCCO3)c2C)cc1 (stereo not drawn) | / | / | 1 | 1.5 | / | /
CCCN(CCC)S(=O)(=O)c1ccc(C(=O)NCc2n[nH]c(=S)n2-c2ccc(Cl)c(Cl)c2)cc1 | -24 | 100 | -5 | 1.2 | 2 | 4
O=C(Nc1ccn(Cc2ccccc2)n1)c1ccc(F)cc1 | 68 | 138* | -6 | 1.1 | -3 | 9
C=CCn1c(SCC(=O)Nc2ccccc2OC)nnc1-c1ccccn1 | -9 | 101 | -1 | 0.93 | 3 | 4
